Data: ChEMBL document CHEMBL1275408, “A chemical genomic screen in Saccharomyces cerevisiae reveals a role for diphthamidation of translation elongation factor 2 in inhibition of protein synthesis by sordarin” (2008)
Activity calls are given as the source filed them. The calls are words filed in the database; no cut-off is given here.

Assays:
Saccharomyces cerevisiae [1] = experiment: Antifungal activity against Saccharomyces cerevisiae BY4741 harboring MTF1 YMR228W mutant gene by spectrophotometry; assay type: functional
Procedure, shortened: (§1)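 Haploid MATa BY4741 KanMX4 deletion strains pinned from frozen stocks into YPD + G418 (150 mg/liter), grown 3 days at 28°C to confluence, then pin-replicated into SC liquid with no drug or sordarin derivative GM193663 (2 ng/ml sensitivity; 62.5 ng/ml resistance). 28°C, OD595 read every 24 h for 5 days; growth scored relative to wild type on same plate and to untreated mutant.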

Saccharomyces cerevisiae [2] = experiment: Antifungal activity against Saccharomyces cerevisiae BY4741 harboring DJP1 YIR004W mutant gene by spectrophotometry; assay type: functional
Procedure, shortened: (§2)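 Screen of BY4741 KanMX4 deletion strains pre-grown 3 days at 28°C in YPD with G418 (150 mg/liter), then pinned into liquid SC containing GM193663. The sensitivity screen used 2 ng/ml; the resistance screen used 62.5 ng/ml, with validation at 62.5, 125 and 500 ng/ml. OD595 was read every 24 h over 5 days at 28°C. Growth was scored relative to wild type and to drug-free controls. Retests were at least in duplicate.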

Saccharomyces cerevisiae [3] = experiment: Antifungal activity against Saccharomyces cerevisiae BY4741 harboring MIP6 YHR015W mutant gene by spectrophotometry; assay type: functional; procedure, shortened: as §2
Saccharomyces cerevisiae [4] = experiment: Antifungal activity against Saccharomyces cerevisiae BY4741 harboring ARN2 YHL047C mutant gene by spectrophotometry; assay type: functional; procedure, shortened: as §2
Saccharomyces cerevisiae [5] = experiment: Antifungal activity against Saccharomyces cerevisiae BY4741 harboring ARN1 YHL040C mutant gene by spectrophotometry; assay type: functional; procedure, shortened: as §2
Saccharomyces cerevisiae [6] = experiment: Antifungal activity against Saccharomyces cerevisiae BY4741 harboring BUD9 YGR041W mutant gene by spectrophotometry; assay type: functional; procedure, shortened: as §2
Saccharomyces cerevisiae [7] = experiment: Antifungal activity against Saccharomyces cerevisiae BY4741 harboring KTR7 YIL085C mutant gene by spectrophotometry; assay type: functional; procedure, shortened: as §2
Saccharomyces cerevisiae [8] = experiment: Antifungal activity against Saccharomyces cerevisiae BY4741 harboring SBE2 YDR351W mutant gene by spectrophotometry; assay type: functional; procedure, shortened: as §1
Saccharomyces cerevisiae [9] = experiment: Antifungal activity against Saccharomyces cerevisiae BY4741 harboring MSR1 YHR091C mutant gene by spectrophotometry; assay type: functional; procedure, shortened: as §1
Saccharomyces cerevisiae [10] = experiment: Antifungal activity against Saccharomyces cerevisiae BY4741 harboring JJJ3/DPH4 YJR097W mutant gene by spectrophotometry; assay type: functional; procedure, shortened: as §2
Saccharomyces cerevisiae [11] = experiment: Antifungal activity against Saccharomyces cerevisiae BY4741 harboring DPH2 YKL191W mutant gene by spectrophotometry; assay type: functional; procedure, shortened: as §2
Saccharomyces cerevisiae [12] = experiment: Antifungal activity against Saccharomyces cerevisiae BY4741 harboring ATP12 YJL180C mutant gene assessed as reduction in fungal growth at 2 ng/ml by spectrophotometry; assay type: functional, organism-based
Procedure, shortened: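 Haploid BY4741 KanMX4 deletion strains pre-grown in YPD with G418 (150 mg/liter) for 3 days at 28°C. They were then pin-replicated into liquid SC with sordarin derivative GM193663 at 2 ng/ml, or without drug. Plates were incubated at 28°C and OD595 read every 24 h for 5 days. Growth was scored against wild type on the same plate and against the drug-free mutant. Hits were retested at least in duplicate.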

Saccharomyces cerevisiae [13] = experiment: Antifungal activity against Saccharomyces cerevisiae BY4741 harboring deletion mutation in dph5 gene at 300 to 500 ng/ml after 24 hrs by liquid growth assay; assay type: functional
Saccharomyces cerevisiae [14] = experiment: Antifungal activity against Saccharomyces cerevisiae BY4741 harboring deletion mutation in dph1 gene at 300 to 500 ng/ml after 24 hrs by liquid growth assay; assay type: functional
Saccharomyces cerevisiae [15] = experiment: Antifungal activity against Saccharomyces cerevisiae BY4741 harboring deletion mutation in dph4 gene at 100 ng/ml by plate assay; assay type: functional, organism-based
Procedure, shortened: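 Spot test on solid SC glucose plates with or without 100 ng/ml sordarin. Drops of 10^5 cells plus 10-fold serial dilutions of each dph deletion strain were spotted alongside the parental strain. Plates were incubated at 28°C for 6 days and imaged every 24 h.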

Saccharomyces cerevisiae [16] = experiment: Antifungal activity against Saccharomyces cerevisiae BY4741 harboring RMD9 YGL107C mutant gene by spectrophotometry; assay type: functional; procedure, shortened: as §1
Saccharomyces cerevisiae [17] = experiment: Antifungal activity against Saccharomyces cerevisiae BY4741 harboring LDB17 YDL146W mutant gene by spectrophotometry; assay type: functional; procedure, shortened: as §2
Saccharomyces cerevisiae [18] = experiment: Antifungal activity against Saccharomyces cerevisiae BY4741 harboring DLT1 YMR126C mutant gene by spectrophotometry; assay type: functional; procedure, shortened: as §2
Saccharomyces cerevisiae [19] = experiment: Antifungal activity against Saccharomyces cerevisiae BY4741 harboring YMR141C mutation in unknown gene by spectrophotometry; assay type: functional
Procedure, shortened: (§3)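 Deletion strains from the nonessential haploid MATa BY4741 collection (KanMX4 replacement) were grown in YPD with G418 at 28°C for 3 days, then pinned into liquid SC with or without sordarin derivative GM193663 (2 ng/ml for sensitivity, 62.5 ng/ml for resistance). Cultures were kept at 28°C and read at OD595 every 24 h for 5 days. Growth was scored against wild type on the same plate and against the drug-free control. Hits were retested at least in duplicate.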

Saccharomyces cerevisiae [20] = experiment: Antifungal activity against Saccharomyces cerevisiae BY4741 harboring YER087W mutation in unknown gene by spectrophotometry; assay type: functional; procedure, shortened: as §3
Saccharomyces cerevisiae [21] = experiment: Antifungal activity against Saccharomyces cerevisiae BY4741 harboring SCS22 YBL091C-A mutant gene by spectrophotometry; assay type: functional; procedure, shortened: as §1
Saccharomyces cerevisiae [22] = experiment: Antifungal activity against Saccharomyces cerevisiae BY4741 harboring COX11 YPL132W mutant gene by spectrophotometry; assay type: functional; procedure, shortened: as §2

Work on `CO[C@H]1[C@@H](O)[C@H](O)[C@H](OC[C@@]23C[C@@H]4[C@H](C)CC[C@H]4[C@@]4(C=O)CC2C=C(C(C)C)[C@@]34C(=O)O)O[C@@H]1C` [SORDARIN] yielded an MIC (Saccharomyces cerevisiae [1]) of over 0.125 µg/mL, an MIC (Saccharomyces cerevisiae [2]) of over 0.5 µg/mL and an MIC (Saccharomyces cerevisiae [3]) of over 0.5 µg/mL. The MIC (Saccharomyces cerevisiae [4]) was over 0.5 µg/mL, the MIC (Saccharomyces cerevisiae [5]) was over 0.5 µg/mL and the MIC (Saccharomyces cerevisiae [6]) was over 0.125 µg/mL. For the same molecule, the MIC (Saccharomyces cerevisiae [7]) was over 0.5 µg/mL, the MIC (Saccharomyces cerevisiae [8]) was over 0.5 µg/mL and the MIC (Saccharomyces cerevisiae [9]) was over 0.125 µg/mL. For the same molecule, the MIC (Saccharomyces cerevisiae [10]) was over 0.125 µg/mL, the MIC (Saccharomyces cerevisiae [11]) was over 0.5 µg/mL and the Activity (Saccharomyces cerevisiae [12]) was “Active”. For the same molecule, the Activity (Saccharomyces cerevisiae [13]) was 50%, the Activity (Saccharomyces cerevisiae [14]) was 50% and the MIC (Saccharomyces cerevisiae [15]) was “inactive”. It also gave an MIC (Saccharomyces cerevisiae [16]) of over 0.125 µg/mL, an MIC (Saccharomyces cerevisiae [17]) of over 0.125 µg/mL and an MIC (Saccharomyces cerevisiae [18]) of over 0.125 µg/mL. For the same molecule, the MIC (Saccharomyces cerevisiae [19]) was over 0.5 µg/mL, the MIC (Saccharomyces cerevisiae [20]) was over 0.5 µg/mL and the MIC (Saccharomyces cerevisiae [21]) was over 0.5 µg/mL. The MIC (Saccharomyces cerevisiae [22]) was over 0.125 µg/mL.
